TAAR1 antag: antagonists of human TAAR1; CHO RD-HGA16 TAAR1, Fluo-8 calcium fluorescence, antagonist; inhibition, % at 3 µM; hit rate 1.5% among 360,000; AID 624466;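 active = inhibition above a per-plate cutoff, the mean inhibition of test compounds on that plate plus 3 SD, cut at about 49% in these data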;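 also: 0% = DMSO plus EC80 beta-PEA response and 100% = DMSO alone without agonist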
Target sequence (Q96RJ0 whole entry, looked up): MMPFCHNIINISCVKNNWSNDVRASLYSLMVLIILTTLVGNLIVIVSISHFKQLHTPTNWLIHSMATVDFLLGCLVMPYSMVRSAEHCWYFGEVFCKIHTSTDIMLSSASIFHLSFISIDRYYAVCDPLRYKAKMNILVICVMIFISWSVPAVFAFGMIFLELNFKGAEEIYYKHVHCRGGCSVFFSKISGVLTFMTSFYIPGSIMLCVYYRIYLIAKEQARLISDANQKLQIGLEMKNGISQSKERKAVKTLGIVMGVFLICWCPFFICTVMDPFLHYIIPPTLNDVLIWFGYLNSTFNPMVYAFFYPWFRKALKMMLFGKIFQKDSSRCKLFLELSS
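Test system – hTAAR1-expressing CHO RD-HGA16 cells, Gα16-coupled · Also added – β-PEA at EC80 concentration, post-compound challenge · Compound – 3 µM, single point · Incubation – dye loading 75 min at 37 °C, then 30 min room temperature · Measured by – Fluo-8 intracellular calcium dye fluorescence, real-time kinetic reads · Benchmarks – vehicle and agonist controls · Replicates – singlicate, one well per test compound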
M1 PAM: human CHRM1 positive allosteric modulation; P11229; CHO-K1 hM1, Fluo-8 calcium fluorescence, ACh EC20; 0% = ACh EC20, 100% = maximal ACh; activation, % at 3 µM; hit rate 0.088% among 360,000; AID 588819; in the data active = activation above about 19%, passing the limit was not always enough
m5-HT2A agonist: mouse HTR2A agonism via beta-arrestin recruitment; hit rate 0.66% among 360,000; P35363; activation, % at 7.6 µM; AID 624169; CHO-K1 mHTR2A beta-arrestin complementation, luminescence; percent of 30 µM serotonin response;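 active = activation above a run cutoff, the mean activation of all tested compounds plus 3 SD, cut at about 14% in these data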;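 also: 0% = plate median of compound wells and 100% = 30 µM serotonin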
M1 antag: human CHRM1 antagonism; CHO-K1 hM1, Fluo-8 calcium fluorescence, ACh EC80 antagonist; P11229; hit rate 1.3% among 360,000; AID 588852; inhibition, % at 3 µM;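 active = percent inhibition above its own plate's cutoff, namely the mean of that plate's compound wells plus 3 SD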;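 also: peak over basal fluorescence ratio during 140 s after agonist addition; 0% = ACh EC80 plus DMSO and 100% = DMSO alone without agonist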
TAAR1 ag: human TAAR1 agonism; activation, % at 3 µM; CHO RD-HGA16 TAAR1, Fluo-8 calcium fluorescence; vehicle wells 0%, saturating PEA agonist 100%; Q96RJ0; hit rate 0.99% among 360,000;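 active = activation above the mean activation of all test compounds in the run plus 3 SD, cut at about 38% in these data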
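Test system: RD-HGA16 (CHO) cells co-expressing Gα16 and hTAAR1; dosing: one-point dosing at 3 µM (nominal); timing: 17-24 h seeding, 75 min 37 °C dye, 30 min RT; signal: kinetic Fluo-8 calcium fluorescence; read-out basis: % activation relative to PEA EC100 response; controls: DMSO and PEA EC100; replicates: n 1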
M1 ag: human M1 muscarinic receptor agonism | P11229 | CHO-K1 hM1, Fluo-8 calcium fluorescence, agonist mode; 0% DMSO, 100% acetylcholine EC100 | activation, % at 3 µM | hit rate 0.33% among 360,000;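 active = activation above the run's mean compound activation plus 3 SD, cut at about 16% in these data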;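 also: peak over basal fluorescence ratio within a 140 s kinetic read after compound addition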
MOR ag counter: activates human mu opioid receptor in HTR2A counterscreen; shares compounds with m5-HT2A agonist; U2OS OPRM1 beta-arrestin PathHunter, luminescence; DMSO 0%, DAMGO 9.3 µM 100%; activation, % at 9.3 µM; hit rate 5.3% among 2,300;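 active = mean activation above the mean of DMSO-only wells plus 3 SD, cut at about 0.5% in these data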
m5-HT2A ag conf: confirmation of mouse HTR2A serotonin receptor agonists. shares compounds with m5-HT2A agonist. CHO-K1 PathHunter beta-arrestin recruitment, luminescence; DMSO 0%, 30 µM serotonin 100%. activation, % at 7.6 µM. hit rate 19% among 2,300;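 active = mean activation across triplicates above the hit threshold derived in the original primary screen, cut at about 15% in these data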
Numbers without * were called inactive; / = not tested or not shown; ! = repeats disagree. Most compounds without a hit are left out; they make up all but 3.9% or so of the library.

SMILES	TAAR1 antag	M1 PAM	m5-HT2A agonist	M1 antag	TAAR1 ag	M1 ag	MOR ag counter	m5-HT2A ag conf
O=c1c2ccccc2nc(/C=C/c2c[nH]c3ccccc23)n1CCO	32	-4	15*	11	23	1	-1	3
CN(C)Cc1c(C(C)(C)O)[nH]c2ccc(C(F)(F)F)cc12	-6	6	23*	3	8	-4	-1	20*
COc1ccc(OC)c(NC(=O)c2cccc(S(=O)(=O)N(Cc3ccccc3)c3ccccc3OC)c2)c1	15	3	1	-4	0	-6	/	/
O=C1CCCC2=C1[C@@]1(O[C@H]3C=CC=CN23)C(=O)N(c2ccccc2)c2ccccc21	-21	/	/	/	1	/	/	/
Cc1cc(N2CCN(C(=O)OC(C)(C)C)C[C@H]2C)ccc1N1CCS(=O)(=O)CC1	13	/	/	/	2	/	/	/
COC(=O)CCCC1=CC2=C(c3ccccc3)C(=O)C(C)(OC(=O)C3CCCC3)C(=O)C2=CN1CCc1ccccn1 (stereo unspecified)	0	6	15*	-2	12	-5	0	-5
O=c1[nH]c(C2CCN(S(=O)(=O)c3ccc(F)cc3)CC2)nc2c1nnn2Cc1ccc2c(c1)OCCO2	-45	-2	15*	3	-1	-5	-1	-4
OC(Cn1cnnc1)c1ccccc1 (stereo unspecified)	-8	7	17*	-5	2	-2	-1	1
Cc1ccc(Oc2ncnc(N)c2[N+](=O)[O-])cc1C	0	8	1	-4	-1	-6	/	/
CCOC(=O)C1CCN(C(=O)CN2C(=O)CSc3ccc(S(=O)(=O)N4CCOCC4)cc32)CC1	14	2	35*	-3	5	-3	0	-1
C=CCNc1nc(-c2cccc(OC)c2O)nc2ccccc12	26	15	42*	-7	17	-1	0	24*
CCOC(=O)C1=C(C(=O)OCC)C2N(Cc3ccc(Br)cc3)c3ccccc3[C@@]23C[C@@H](C(=O)OC)N(S(=O)(=O)c2cccs2)C3=N1 (stereo partly specified)	-21	/	/	/	0	/	/	/
COc1ccc(-c2csc(-n3ncc(C(=O)O)c3C(F)(F)F)n2)cc1	-17	9	15*	-8	-1	-6	-1	-4
CC1CCN(C(=O)c2[nH]cnc2C(=O)Nc2ccon2)CC1	-3	10	2	-11	7	-2	/	/
O=C(Nc1ccc2snnc2c1)N1CCSCC1	-7	1	17*	5	2	-2	0	3
O=C1N2CCCc3cccc(c32)C12Nc1ccccc1S2 (stereo unspecified)	-9	7	21*	-10	3	-1	-1	-6
C#CCn1c(-c2cccs2)nc2ccccc21	12	5	22*	2	4	-4	-1	-2
COc1ccc(N[C@@H]2CCN3C(=O)c4ccccc4[C@@H]3C[C@H]2O)cc1	6	-5	2	5	3	-4	/	/
COc1cc(NC(=O)CN2C(=O)C(c3ccccc3)=NC2(C)C)cc(OC)c1	-10	13	28*	-15	2	0	0	-4
CC1(c2ccccc2)NC(=O)N(CC(=O)Nc2ccc([N+](=O)[O-])cc2)C1=O (stereo unspecified)	1	-9	-1	12	2	0	/	/
CN(C(=O)COC(=O)c1ccc(-c2ccc(O)cc2)cc1)C1CCS(=O)(=O)C1 (stereo unspecified)	-8	9	-2	-19	3	1	/	/
Cc1ccc(C(=O)N/C(=C/c2ccccc2)C(=O)NC(Cc2ccccc2)C(=O)O)cc1 (stereo unspecified)	0	11	16*	-11	2	-7	-1	42*
C1=CC2CC1CC2CN1CCN(c2ccccc2)CC1 (stereo unspecified)	/	-6	15*	7	/	4	0	57*
CC1CCCCC1NC(=O)CN1CCC(NC(=O)C(C)(C)C)CC1 (stereo unspecified)	-1	7	-2	-17	1	-6	/	/
CCCCc1c(-c2ccc(F)cc2F)ncn1CCc1ccccc1OC	38	/	-3	/	6	/	/	/
SMILES	TAAR1 antag	M1 PAM	m5-HT2A agonist	M1 antag	TAAR1 ag	M1 ag	MOR ag counter	m5-HT2A ag conf
CN(C(=O)c1cccc(NC(=O)Cc2ccc(NC(=O)C3CCN(C(=O)C4CCCCC4)CC3)cc2)c1)C1CC1	-18	2	16*	-2	6	-4	0.7*	5
COc1cc(NC(=O)c2ccc3c(SCC(=O)O)c4c(nc3c2)CCCC4)cc(OC)c1OC	10	14	15*	-21	8	-1	-1	-3
Cc1ccc(NC(=S)Nc2ccc(-c3nnc4n3CCCCC4)cc2)cc1C	1	/	/	/	6	/	/	/
CC1CN(C)C(C)c2c1oc1ccc([N+](=O)[O-])cc21 (stereo unspecified)	-1	6	22*	-4	4	-5	0	4
O=C(COc1ccccc1)NC1CCSC1=O (stereo unspecified)	-4	-5	21*	3	4	-1	-1	-3
C/C(=N/NC(=O)CNC(=O)COc1ccccc1)c1ccc(Cl)cc1	-3	8	16*	-12	0	-4	-1	-6
COc1ccc(C(=O)CCc2ccccc2)c(O)c1	-42	-11	-3	20	0	-3	/	/
CC(=O)c1ccc(C(=O)Nc2nnc(-c3ccc(Cl)cc3)o2)cc1	-11	2	24*	-1	1	-2	0	-2
CC(C)C(NC(=O)c1ccc(F)cc1)C(=O)NC1(C)CCS(=O)(=O)C1 (stereo unspecified)	-14	2	2	-6	1	-3	/	/
COc1cc(/C=C/C(=O)c2ccc3c(c2)OCCO3)cc(Br)c1OCC(=O)N(C)C	13	11	18*	-4	8	1	-1	-6
CCC1CCCCN1C(=O)CCn1c(=O)oc2ccccc21 (stereo unspecified)	-26	4	8	-12	0	-3	/	/
Fc1ccccc1NC(=S)Nc1ccc(CN2CCOCC2)cc1	-20	7	8	-8	2	-3	/	/
C[C@@H](NC(=O)Cn1cnc2c(OCc3ccccc3)ncnc21)c1cccc2ccccc12	28	20	16*	-13	8	33*	/	-1

Screens as filed in PubChem BioAssay.
